According to ChEMBL document CHEMBL4613315, “Design of First-in-Class Dual EZH2/HDAC Inhibitor: Biochemical Activity and Biological Evaluation in Cancer Cells” (ACS Med Chem Lett, 2020):
Calls of active or inactive are those of the source. No cut-off for these calls is given here.

Experiments:
[1] = Cytotoxicity against human RH4 cells assessed as reduction in cell viability at 50 uM in presence of vorinostat incubated for 72 hrs by CellTiter-Glo Luminescent cell viability assay relative to control; type: functional; conditions: Rh4, 72 h
Method in brief: (§1)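 Viability after 72 h of single-agent or combined treatment with the HDAC inhibitor (0.05–0.25 μM) and the EZH2 inhibitor. EZH2 inhibitor range: U937 5–25 μM; RH4 10–50 μM. Synergy was assessed by combination index and isobologram analysis.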

[2] = target: T1, Protein deacetylase HDAC6 (Homo sapiens) (UniProt Q9UBN7); experiment: Inhibition of HDAC6 in human RH4 cells assessed as acetylated alpha-tubulin level at 50 uM incubated for 96 hrs by Western blot analysis; type: cell-based
T1 sequence (whole entry): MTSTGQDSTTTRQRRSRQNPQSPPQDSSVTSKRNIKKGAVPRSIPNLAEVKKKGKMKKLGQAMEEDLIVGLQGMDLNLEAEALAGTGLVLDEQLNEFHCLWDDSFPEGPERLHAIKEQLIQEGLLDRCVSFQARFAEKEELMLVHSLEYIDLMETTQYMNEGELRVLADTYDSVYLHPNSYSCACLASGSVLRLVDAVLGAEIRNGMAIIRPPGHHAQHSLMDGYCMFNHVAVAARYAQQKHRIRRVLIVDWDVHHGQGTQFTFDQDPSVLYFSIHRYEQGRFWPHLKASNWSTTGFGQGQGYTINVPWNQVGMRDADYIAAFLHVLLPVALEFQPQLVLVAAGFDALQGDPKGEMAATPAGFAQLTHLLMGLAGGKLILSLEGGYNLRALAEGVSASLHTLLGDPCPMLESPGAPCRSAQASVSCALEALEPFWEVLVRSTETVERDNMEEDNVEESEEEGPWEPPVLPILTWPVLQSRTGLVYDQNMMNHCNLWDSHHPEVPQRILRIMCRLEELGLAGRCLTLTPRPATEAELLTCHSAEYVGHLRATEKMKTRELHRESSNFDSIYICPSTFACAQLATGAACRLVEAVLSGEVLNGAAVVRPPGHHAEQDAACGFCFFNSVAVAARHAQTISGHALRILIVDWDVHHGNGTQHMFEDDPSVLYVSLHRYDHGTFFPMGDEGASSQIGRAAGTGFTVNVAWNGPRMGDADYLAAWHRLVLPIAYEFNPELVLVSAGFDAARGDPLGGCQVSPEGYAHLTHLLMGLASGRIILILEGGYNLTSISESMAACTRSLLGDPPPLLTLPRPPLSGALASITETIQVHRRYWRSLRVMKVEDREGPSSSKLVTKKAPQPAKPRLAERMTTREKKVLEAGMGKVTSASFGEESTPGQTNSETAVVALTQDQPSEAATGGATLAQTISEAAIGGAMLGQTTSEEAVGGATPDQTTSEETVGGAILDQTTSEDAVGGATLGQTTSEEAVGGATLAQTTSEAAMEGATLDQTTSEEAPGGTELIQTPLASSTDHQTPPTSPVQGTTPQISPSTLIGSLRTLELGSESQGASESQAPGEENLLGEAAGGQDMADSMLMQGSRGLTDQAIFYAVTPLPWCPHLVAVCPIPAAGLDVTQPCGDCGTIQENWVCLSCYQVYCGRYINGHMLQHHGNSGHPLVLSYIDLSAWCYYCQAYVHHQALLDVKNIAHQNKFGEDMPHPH

[3] = system: U-937; experiment: Cytotoxicity against human U937 cells assessed as reduction in cell viability at 10 uM in presence of vorinostat incubated for 72 hrs by CellTiter-Glo Luminescent cell viability assay relative to control; type: functional; conditions: U-937, 72 h; method in brief: as §1
[4] = target: T1, Protein deacetylase HDAC6 (Homo sapiens); experiment: Inhibition of HDAC6 in human RH4 cells assessed as acetylated alpha-tubulin level at 50 uM in presence of vorinostat incubated for 96 hrs by Western blot analysis (reference value: 1); type: cell-based
Method in brief: (§2)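 RH4 cells co-treated with EZH2 inhibitor at 50 μM plus HDAC inhibitor at 0.15 μM; Western blot after 72 or 96 h for H3K27me3 or acetyl-tubulin, vinculin loading control; densitometry normalized to loading control then DMSO vehicle.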

[5] = target: T2, Histone-lysine N-methyltransferase EZH2 (Homo sapiens, UniProt Q15910); experiment: Inhibition of EZH2 in human RH4 cells assessed as H3K27me3 level at 50 uM in presence of vorinostat incubated for 96 hrs by Western blot analysis (reference value: 1); type: cell-based; method in brief: as §2
T2 sequence (Q15910 whole entry, looked up): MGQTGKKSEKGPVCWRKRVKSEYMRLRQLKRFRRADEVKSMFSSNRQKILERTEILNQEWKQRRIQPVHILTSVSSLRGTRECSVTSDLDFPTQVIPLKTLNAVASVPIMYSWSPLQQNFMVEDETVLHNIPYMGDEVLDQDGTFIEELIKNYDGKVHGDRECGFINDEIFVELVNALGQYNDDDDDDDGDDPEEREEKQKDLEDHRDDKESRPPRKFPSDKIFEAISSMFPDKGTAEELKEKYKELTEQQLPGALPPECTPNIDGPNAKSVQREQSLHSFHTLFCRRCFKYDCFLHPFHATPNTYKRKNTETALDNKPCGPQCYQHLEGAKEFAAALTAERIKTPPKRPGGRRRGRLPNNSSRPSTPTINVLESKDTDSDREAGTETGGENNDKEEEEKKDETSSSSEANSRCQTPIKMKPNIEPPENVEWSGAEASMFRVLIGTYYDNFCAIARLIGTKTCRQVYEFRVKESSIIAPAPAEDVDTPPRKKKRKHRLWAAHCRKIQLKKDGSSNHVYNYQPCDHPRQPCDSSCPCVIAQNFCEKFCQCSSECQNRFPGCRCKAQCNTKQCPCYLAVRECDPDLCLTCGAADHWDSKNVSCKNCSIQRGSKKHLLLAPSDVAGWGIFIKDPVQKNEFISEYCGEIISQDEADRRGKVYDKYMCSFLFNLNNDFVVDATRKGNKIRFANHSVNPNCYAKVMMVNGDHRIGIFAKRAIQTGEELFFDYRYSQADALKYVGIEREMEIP

[6] = target: T2, Histone-lysine N-methyltransferase EZH2; experiment: Inhibition of EZH2 in human U937 cells assessed as H3K27me3 level at 50 uM incubated for 120 hrs by Western blot analysis; type: cell-based; conditions: U-937
[7] = species: Homo sapiens; experiment: Cell cycle arrest in human RH4 cells assessed as increase in subG1 accumulation incubated for 72 hrs by propidium iodide staining based assay; type: functional
[8] = Induction of apoptosis in human RH4 cells assessed as late apoptotic cells at 28 uM incubated for 72 hrs by annexin V-FITC staining based flow cytometry (reference value: 2.1 %); type: functional
[9] = system: U-937; experiment: Induction of apoptosis in human U937 cells assessed as early apoptotic cells at 10 uM incubated for 72 hrs by annexin V-FITC staining based flow cytometry (reference value: 3.4 %); type: functional
[10] = system: U-937; experiment: Cytotoxicity against human U937 cells assessed as reduction in cell viability at 10 uM incubated for 96 hrs by CellTiter-Glo Luminescent cell viability assay relative to control; type: functional; conditions: U-937, 96 h
Method in brief: (§3)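 Viability of U937 (5–25 μM) and RH4 (5–35 μM) cells after 48, 72 and 96 h of treatment at increasing concentrations.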

[11] = system: SK-N-SH; experiment: Cytotoxicity against human SK-N-SH cells assessed as reduction in cell viability incubated for 72 hrs by CellTiter-Glo Luminescent cell viability assay; type: functional, cell-based
Method in brief: (§4)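 Antiproliferative IC50 after 72 h of treatment. Values are means of three independent experiments, each measured in triplicate, ± SD.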

[12] = species: Homo sapiens; experiment: Induction of differentiation of human RH4 cells assessed as increase in myogenin level at 7 uM incubated for 96 hrs by Western blot analysis; type: functional
Method in brief: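 Myogenin was measured by Western blot in RH4 cells treated at 7 and 14 μM for 48, 72 and 96 h. Vinculin served as the loading control.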

[13] = target: Histone deacetylase 2 (Homo sapiens, UniProt Q92769)
Sequence of Histone deacetylase 2 (Q92769 whole entry): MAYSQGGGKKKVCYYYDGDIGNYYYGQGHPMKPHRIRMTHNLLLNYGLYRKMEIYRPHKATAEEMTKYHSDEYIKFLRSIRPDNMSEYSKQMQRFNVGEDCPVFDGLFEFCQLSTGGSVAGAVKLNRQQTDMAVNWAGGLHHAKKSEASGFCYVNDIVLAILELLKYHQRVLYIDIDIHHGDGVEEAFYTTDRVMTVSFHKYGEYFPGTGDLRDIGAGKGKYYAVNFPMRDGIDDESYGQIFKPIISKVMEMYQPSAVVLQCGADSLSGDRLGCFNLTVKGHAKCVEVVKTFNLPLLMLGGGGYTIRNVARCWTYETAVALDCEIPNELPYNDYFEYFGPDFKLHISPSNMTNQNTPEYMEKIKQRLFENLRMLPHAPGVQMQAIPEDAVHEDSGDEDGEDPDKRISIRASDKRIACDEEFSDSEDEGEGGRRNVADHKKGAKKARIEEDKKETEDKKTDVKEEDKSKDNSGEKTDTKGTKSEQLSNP

[14] = system: U-87 MG; experiment: Cytotoxicity against human U87 cells assessed as reduction in cell viability incubated for 72 hrs by CellTiter-Glo Luminescent cell viability assay; type: functional, cell-based, U-87MG ATCC; method in brief: as §4
[15] = system: U-937; experiment: Induction of apoptosis in human U937 cells assessed as necrotic cells at 25 uM incubated for 72 hrs by annexin V-FITC staining based flow cytometry (reference value: 0.5 %); type: functional
[16] = Cell cycle arrest in human RH4 cells assessed as G2/M accumulation at 28 uM incubated for 72 hrs by propidium iodide staining based flow cytometry (reference value: 18.9 %); type: functional
[17] = system: U-937; experiment: Cell cycle arrest in human U937 cells assessed as increase in subG1 accumulation incubated for 72 hrs by propidium iodide staining based assay; type: functional
[18] = Cytotoxicity against human RH4 cells assessed as reduction in cell viability at 20 uM incubated for 96 hrs by CellTiter-Glo Luminescent cell viability assay relative to control; type: functional; conditions: Rh4, 96 h; method in brief: as §3

With `Cc1cc(C)c(CNC(=O)c2cc(C)n(-c3ccccc3)c2C)c(=O)[nH]1` the inhibition at 50 µM [1] was > 60%, the fold change (FC) [2] was 1.4 and the inhibition at 10 µM [3] was 70%. For the same molecule, the fold change (FC) [4] was 1.3, the fold change (FC) [5] was 0.2 and the fold change (FC) [6] was 0.7.
With `Cc1cc(C)c(CNC(=O)c2cc(C)n(-c3cccc(NC(=O)CCCCCCC(=O)NO)c3)c2C)c(=O)[nH]1` the Activity [7] was “Dose-dependent effect”, the Activity [8] was 4.4% and the Activity [9] was 4.2%. For the same molecule, the inhibition at 10 µM [10] was 60%, the IC50 [11] was 25 µM and the Activity [12] was “Active”. It also gave an IC50 [13] of 1.33 µM, an IC50 [14] of 20 µM and an Activity [15] of 0.3%. The Activity [16] was 6.4%, the Activity [17] was “Dose-dependent effect” and the inhibition at 20 µM [18] was > 60%.
